Experimental data: PubChem BioAssay
Results filed as inconclusive are left out.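 How the source made its calls, unless noted: active means RAM network inhibition above 8.4% in each of two replicates, 3 SD over the compound average; inconclusive means above 8.4% inhibition in only one replicate; inactive means 8.4% inhibition or less in each replicate.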

Tests used:
[1] = OD615 S. cerevisiae growth inhibition, permissive medium, pilot counter-assay, permissive growth control for S. cerevisiae lifespan shortening project (AID 705;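 active means growth inhibition above 25% in both replicates, a cutoff set 3 SD above the mean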); conditions: OD615, 24 h, at 10 µM, active compounds read high
Procedure, shortened: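 System: Engineered DeaD yeast | Buffer or medium: SC raffinose/galactose permissive medium | Doses: 10 µM single dose, 0.25% DMSO | Times: 24 h exposure, 30 °C | Measured by: OD615 turbidity read | Read-out: Yeast growth inhibition indicated by reduced 24 h OD615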

[2] = Restrictive medium S. cerevisiae growth inhibition, OD615, pilot screen of yeast lifespan reduction project, restrictive growth control (AID 706;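 active means growth inhibition above a set limit, 3 SD over mean compound inhibition, in both replicates, cut at about 43% in these data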;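 further: modified DeaD lifespan yeast strain shifted to restrictive glucose medium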); conditions: OD615, 48 h, at 10 µM, active compounds read high
Procedure, shortened: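 Assay system: engineered S. cerevisiae DeaD strain; Buffer or medium: CSMM-D glucose medium; Dosing: 10 µM compound, 0.25% DMSO; Times: cell pre-growth 4 h, compound exposure 48 h, 30 °C; Detection: absorbance (optical density) measured at 615 nm.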

[3] = viability gain of MRP-1-high H69AR cells under doxorubicin, pilot screen, MRP-1 activator project, CellTiter-Glo, duplicate (AID 807;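 active means viability increase at or above a cutoff of the median across tested compounds plus 3 SD, cut at about 8.5% in these data, passing the limit was not always enough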;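 further: compound pretreatment 18-22 h then 72 h combined with doxorubicin; 0% = doxorubicin alone and 100% = vehicle without doxorubicin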); conditions: H69AR viability with doxorubicin, CellTiter-Glo luminescence; at 10 µM; active compounds read high
[4] = growth suppression of beta-catenin knockout HCT116, pilot screen, human colon tumor cells (AID 823;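 active means cell viability at or below a set limit in both duplicate runs, the limit being the all-compound median minus 4 SD, cut at about 23% in these data, passing the limit was not always enough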;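 further: 0% = wells killed by 20 µM Hyamine and 100% = untreated DMSO cell wells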); conditions: CellTiter-Glo, 60 h, at 10 µM, active compounds read low
[5] = growth suppression of PTEN-deleted HCT116, pilot screen, cell-based, HCT116 clonal line, CellTiter-Glo (AID 824;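 active means viability at or below 27.92% in each of two runs, the all-compound median minus 4 SD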;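 further: 0% = 20 µM Hyamine control and 100% = vehicle cell control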); conditions: 60 h, at 10 µM, active compounds read low
[6] = inhibitors of the yeast RAM network, pilot screen, dse1pr::URA3 reporter, 5-FOA selection (AID 869;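 active means inhibition over a set limit, the all-compound mean plus 3 SD, in both replicate runs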;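 further: 0% = DMSO wells with no growth and 100% = 10 µM 1-NA-PP1 with full growth; RAM network block rescues cells from 5-FOA so hits raise OD615 growth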); conditions: S. cerevisiae dse1pr::URA3 5-FOA growth, OD615, 2 d; at 10 µM; active compounds read high; strain carries analog-sensitive mutant Cbk1 kinase
[7] = RAM signaling pathway blockade in yeast – S. cerevisiae, Pdr1DBD-CYC8 efflux-inhibited sensitized strain, primary screen (AID 1298);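 further: 0% = DMSO untreated cells without growth and 100% = 10 µM 1-NA-PP1 full growth; higher means more yeast growth rescued from 5-FOA killing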; conditions: S. cerevisiae cbk1-as DSE1-URA3 strain, 5-FOA growth OD615, 2 d; at 50 µM; active compounds read high

COc1ccc(C2CC(c3ccc(F)cc3)Nc3nc(N)nn32)cc1 (stereo unspecified)
inactive: growth inhibition [1] -3.94% | growth inhibition [2] 11.2% | viability increase [3] 0.02% | viability [4] 98.1% | viability [5] 94.4% | inhibition [6] 1% | RAM network inhibition [7] 6.59%

CSC1=NCCN1C(=O)c1cccs1
inactive: growth inhibition [1] -2.12% | growth inhibition [2] 11.1% | viability increase [3] 0.08% | viability [4] 99% | viability [5] 99.3% | inhibition [6] 1.11% | RAM network inhibition [7] 1.55%

CC(=O)c1ccc(NC(=O)CN2C(=O)COc3ccc(Cl)cc32)cc1
inactive: growth inhibition [1] -16.9% | growth inhibition [2] -13.2% | viability increase [3] -2.36% | viability [4] 84% | viability [5] 79.2% | inhibition [6] 2.46% | RAM network inhibition [7] 5.11%

CCOc1ccc(C2CC(c3ccc(F)cc3)Nc3nc(N)nn32)cc1 (stereo unspecified)
inactive: growth inhibition [1] 4.3% | growth inhibition [2] 6.27% | viability increase [3] 2.97% | viability [4] 105% | viability [5] 101% | inhibition [6] 0.7% | RAM network inhibition [7] 0.88%

CC(C)Sc1nc(SCC(=O)NCc2ccco2)c2c3c(sc2n1)COC(C)(C)C3
inactive: growth inhibition [1] -10.2% | growth inhibition [2] -10.9% | viability increase [3] -3.75% | viability [4] 83.2% | viability [5] 86.2% | inhibition [6] 0.615% | RAM network inhibition [7] 11.6%

Cc1cc(C)n(S(=O)(=O)c2cccc(Cl)c2Cl)n1
inactive: growth inhibition [1] -2.69% | growth inhibition [2] -0.205% | viability increase [3] -1.97% | viability [4] 96.8% | viability [5] 93.6% | inhibition [6] 0.73% | RAM network inhibition [7] 2.28%

COc1ccc(C2C(C(=O)Nc3cc(C)on3)c3ccccc3C(=O)N2C)cc1OC (stereo unspecified)
inactive: growth inhibition [1] -4.48% | growth inhibition [2] 2.73% | viability increase [3] 0.61% | viability [4] 102% | viability [5] 99.4% | inhibition [6] 1.24% | RAM network inhibition [7] 4.64%

CCS(=O)(=O)NCCc1csc(-c2cccnc2)n1
inactive: growth inhibition [1] -1.29% | growth inhibition [2] -6.54% | viability increase [3] -0.37% | viability [4] 102% | viability [5] 102% | inhibition [6] 2.48% | RAM network inhibition [7] 6.14%

CCOc1ccc(Oc2nc(NCC(C)C)nc(OC)n2)nn1
inactive: growth inhibition [1] -8.33% | growth inhibition [2] 5.96% | viability increase [3] 0.16% | viability [4] 94.8% | viability [5] 91.5% | inhibition [6] 2.14% | RAM network inhibition [7] -1.03%

O=C(NCc1cccs1)c1cnc2sccn2c1=O
inactive: growth inhibition [1] -9.93% | growth inhibition [2] 18% | viability increase [3] 0.04% | viability [4] 99.3% | viability [5] 89.9% | inhibition [6] 1.6% | RAM network inhibition [7] 0.36%

COc1ccc(-c2cn3c(C)c(C(=O)N4CCN(c5ccc(OC)cc5)CC4)sc3n2)cc1
inactive: growth inhibition [1] -5.73% | growth inhibition [2] -9.94% | viability increase [3] -1.79% | viability [4] 103% | viability [5] 104% | inhibition [6] 2.58% | RAM network inhibition [7] 3.17%

Nn1c(SCC(=O)Nc2ccc(F)cc2)nnc1-c1ccccn1
inactive: growth inhibition [1] -4.5% | growth inhibition [2] 0.845% | viability increase [3] -0.55% | viability [4] 109% | viability [5] 95.7% | inhibition [6] 1.88% | RAM network inhibition [7] 0.9%

Cc1cc(C)nc(SCC(=O)Nc2ccc(S(=O)(=O)Nc3onc(C)c3C)cc2)n1
inactive: growth inhibition [1] -5.04% | growth inhibition [2] 14% | viability increase [3] 0.95% | viability [4] 109% | viability [5] 101% | inhibition [6] 0.88% | RAM network inhibition [7] -1.62%

COc1ccc(-c2cc(N)n(S(=O)(=O)Cc3ccccc3)n2)c(OC)c1
inactive: growth inhibition [1] -2.75% | growth inhibition [2] -12.7% | viability increase [3] 0.27% | viability [4] 101% | viability [5] 96.8% | inhibition [6] 2.42% | RAM network inhibition [7] 5.13%

CCCC(NS(=O)(=O)c1ccc(OC)cc1)C(=O)O (stereo unspecified)
inactive: growth inhibition [1] -8.86% | growth inhibition [2] -7.75% | viability increase [3] -1.16% | viability [4] 90.1% | viability [5] 95.4% | inhibition [6] 1.29% | RAM network inhibition [7] 3.19%

CC(=O)CCS(=O)(=O)c1ccc(C)c(C)c1
inactive: growth inhibition [1] -1.55% | growth inhibition [2] -7.75% | viability increase [3] -6.33% | viability [4] 71.6% | viability [5] 90.2% | inhibition [6] 0.885% | RAM network inhibition [7] 1.15%

COc1cc(OC)cc(C(=O)NCC2CCCO2)c1 (stereo unspecified)
inactive: growth inhibition [1] -7.69% | growth inhibition [2] 10.1% | viability increase [3] -1.51% | viability [4] 94.6% | viability [5] 91.7% | inhibition [6] 0.465% | RAM network inhibition [7] 0.29%

CCc1c(C)nc(SCCOc2ccc(OC)cc2)[nH]c1=O
inactive: growth inhibition [1] -12.6% | growth inhibition [2] -9.17% | viability increase [3] -0.04% | viability [4] 108% | viability [5] 93.9% | inhibition [6] -0.015% | RAM network inhibition [7] 1.64%
